Ends that are not written are not given here.
T1: CDC25A full length, recombinant (human, UniProt P30304 1-524)
T1 sequence (looked up): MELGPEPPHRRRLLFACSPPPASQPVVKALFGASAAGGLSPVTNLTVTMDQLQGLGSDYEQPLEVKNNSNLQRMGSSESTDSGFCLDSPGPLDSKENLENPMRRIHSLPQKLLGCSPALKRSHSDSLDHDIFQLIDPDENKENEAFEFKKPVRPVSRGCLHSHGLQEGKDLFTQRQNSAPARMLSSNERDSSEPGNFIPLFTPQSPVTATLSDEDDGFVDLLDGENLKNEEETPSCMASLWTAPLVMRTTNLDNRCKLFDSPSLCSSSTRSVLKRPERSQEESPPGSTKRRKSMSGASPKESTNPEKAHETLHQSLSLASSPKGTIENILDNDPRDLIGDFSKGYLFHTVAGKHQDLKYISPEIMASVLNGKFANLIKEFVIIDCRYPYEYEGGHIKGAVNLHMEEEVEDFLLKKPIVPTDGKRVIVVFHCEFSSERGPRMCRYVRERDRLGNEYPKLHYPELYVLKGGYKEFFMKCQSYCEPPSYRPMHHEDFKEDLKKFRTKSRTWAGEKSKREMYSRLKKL

T2: GST-WAPL 375-625 (human, UniProt Q7Z5K2 375-625)
T2 sequence (looked up): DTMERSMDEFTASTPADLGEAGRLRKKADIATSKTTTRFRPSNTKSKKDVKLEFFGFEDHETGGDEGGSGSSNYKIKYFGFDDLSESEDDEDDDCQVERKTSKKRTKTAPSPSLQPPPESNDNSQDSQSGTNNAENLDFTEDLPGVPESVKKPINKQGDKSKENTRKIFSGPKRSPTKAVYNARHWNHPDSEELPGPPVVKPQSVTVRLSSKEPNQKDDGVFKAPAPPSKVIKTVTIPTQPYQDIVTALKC

T3: PPP4R3A EVH1 domain (Homo sapiens, UniProt Q6IN85)
T3 sequence (Q6IN85 2-117): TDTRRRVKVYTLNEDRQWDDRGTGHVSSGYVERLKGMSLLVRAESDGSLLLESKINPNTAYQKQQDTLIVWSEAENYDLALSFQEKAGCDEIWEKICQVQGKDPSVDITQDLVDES

B1: EVH1 domain of PPP4R3A (amino acids 2-117) (domain or fragment, human, UniProt Q6IN85 2-117, looked up)
chain: T3 sequence (Q6IN85 2-117)

Biological target: T1, CDC25A full length, recombinant
Experiment: ITC

| Molecule | binding result |
| --- | --- |
| B1 | binds |

Biological target: T2, GST-WAPL 375-625
Experiment: ITC

| Molecule | binding result |
| --- | --- |
| B1 | binds |

Biological target: T3, PPP4R3A EVH1 domain
Experiment: ITC of peptides with the EVH1 domain from PPP4R3A
Type: binding
How it was run: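 Peptide in syringe, titrated at 25 °C into cell holding EVH1 domain: one 0.4 μl injection, then 19 × 2 μl at 150 s spacing, stirring 750 rpm. Peptide-into-buffer controls run. Heats normalised per mole injectant, fitted to single-site model.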

| Molecule | Kd [µM] |
| --- | --- |
| DPDTELAPPPPPKRPHPL [MCE1-M1A] | 85.6 |
| DPDTELMPPPPAKRPHPL [MCE1-P6A] | 1.4 |
| DPDTEAMPPPPPKRPHPL [MCE1-L(-1)A] | 3.78 |
| DPDTELMPAPPPKRPHPL [MCE1-P3A] | 7.58 |
| DPDTELMPPAPPKRPHPL [MCE1-P4A] | 119 |
| DPDTELMPPPAPKRPHPL [MCE1-P5A] | 1.49 |

Biological target: B1
Experiment: ITC

| Molecule | Kd [µM] |
| --- | --- |
| DPDTELMPPPPPKRPHPL [MCE1 MxPP motif peptide] | 0.98 |
| DPDTELMAPPPPKRPHPL [MCE1 peptide MCE1-P2A] | 7.93 |
| PFTAKVPAPPPS [model peptide P1: Ala] | 53 |
| PFTFKVAAPPPS [model peptide P4: Ala] | 53 |

From PMC6981294 (Molecular cell, 2019)
